In ChEMBL document CHEMBL4229337, “Design, synthesis and biological evaluation of 1-hydroxy-2-phenyl-4-pyridyl-1H-imidazole derivatives as xanthine oxidase inhibitors” (Eur J Med Chem, 2018):

How the values were obtained:
[1] = target: T1, Xanthine dehydrogenase/oxidase (Bos taurus, UniProt P80457); assay: Inhibition of bovine xanthine oxidase assessed as reduction in uric acid formation at 10 ug/ml using xanthine as substrate preincubated for 15 mins followed by substrate addition by spectrophotometric analysis; details: cattle
T1 sequence (P80457 whole entry): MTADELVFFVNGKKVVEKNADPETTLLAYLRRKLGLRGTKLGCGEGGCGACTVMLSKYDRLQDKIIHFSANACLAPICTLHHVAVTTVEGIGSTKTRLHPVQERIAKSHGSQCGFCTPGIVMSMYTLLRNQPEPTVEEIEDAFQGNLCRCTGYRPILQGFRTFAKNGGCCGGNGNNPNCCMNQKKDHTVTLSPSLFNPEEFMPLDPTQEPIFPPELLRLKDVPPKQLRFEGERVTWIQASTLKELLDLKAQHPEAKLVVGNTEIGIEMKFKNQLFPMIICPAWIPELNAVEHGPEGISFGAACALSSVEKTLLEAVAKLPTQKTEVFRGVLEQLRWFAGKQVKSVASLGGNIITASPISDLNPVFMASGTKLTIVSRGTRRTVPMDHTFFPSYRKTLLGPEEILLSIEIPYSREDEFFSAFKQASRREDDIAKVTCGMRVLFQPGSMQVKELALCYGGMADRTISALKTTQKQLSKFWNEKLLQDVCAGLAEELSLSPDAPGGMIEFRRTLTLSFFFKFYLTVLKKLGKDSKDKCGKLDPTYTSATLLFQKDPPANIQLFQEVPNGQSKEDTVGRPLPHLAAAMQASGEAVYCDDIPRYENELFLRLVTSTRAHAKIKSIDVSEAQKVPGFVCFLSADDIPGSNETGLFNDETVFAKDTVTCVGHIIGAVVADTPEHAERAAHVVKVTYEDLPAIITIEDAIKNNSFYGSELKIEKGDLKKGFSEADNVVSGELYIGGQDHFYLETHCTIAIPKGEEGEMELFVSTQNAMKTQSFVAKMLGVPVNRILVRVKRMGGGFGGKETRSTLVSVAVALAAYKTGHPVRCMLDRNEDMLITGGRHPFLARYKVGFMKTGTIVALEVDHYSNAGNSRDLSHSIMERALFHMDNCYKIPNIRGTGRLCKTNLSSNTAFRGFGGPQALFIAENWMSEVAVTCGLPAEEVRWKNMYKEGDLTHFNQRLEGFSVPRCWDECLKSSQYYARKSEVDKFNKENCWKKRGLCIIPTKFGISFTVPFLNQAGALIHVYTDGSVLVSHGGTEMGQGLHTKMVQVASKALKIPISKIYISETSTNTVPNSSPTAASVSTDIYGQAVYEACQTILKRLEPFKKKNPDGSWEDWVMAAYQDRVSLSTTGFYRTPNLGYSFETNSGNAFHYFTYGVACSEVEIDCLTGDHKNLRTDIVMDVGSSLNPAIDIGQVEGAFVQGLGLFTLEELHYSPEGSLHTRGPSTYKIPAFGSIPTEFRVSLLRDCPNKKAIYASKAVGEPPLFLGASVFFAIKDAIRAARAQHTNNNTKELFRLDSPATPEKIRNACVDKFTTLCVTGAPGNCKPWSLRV
In short: (§1)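 XO (15 U/L) in 0.1 M sodium pyrophosphate buffer pH 8.3 with 0.3 mM Na₂EDTA, preincubated 15 min with test compound; reaction started by adding 64 μM xanthine. Inhibition read as lowered uric acid concentration, in triplicate. Single-point screen at 10 µg/mL; compounds above 50% inhibition were then run over a wide concentration range to derive IC₅₀.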

[2] = target: T1, Xanthine dehydrogenase/oxidase; assay: Inhibition of bovine xanthine oxidase assessed as reduction in uric acid formation using xanthine as substrate preincubated for 15 mins followed by substrate addition by spectrophotometric analysis; in short: as §1
[3] = target: T1, Xanthine dehydrogenase/oxidase; assay: Mixed-type inhibition of bovine xanthine oxidase assessed as reduction in uric acid formation using xanthine as substrate preincubated for 15 mins followed by substrate addition by spectrophotometry based Lineweaver-Burk plot analysis; details: cattle

Question: With N#Cc1cccc(-c2nc(-c3cccnc3)cn2O)c1 as the compound, how does the “inhibition (INH)” value [1] read?
Answer: < 50%

Question: With CCCCOc1ccc(-n2cc(-c3ccncc3)nn2)cc1C#N as the compound, how does the pIC50 [2] read?
Answer: 4.68

Question: Cc1cc(-c2nnc(-c3ccc(OCC(=O)O)c(C#N)c3)[nH]2)ccn1 was tested. Which pIC50 [2] did it give?
Answer: 6.96

Question: With N#Cc1cc(-c2n[nH]c(-c3ccncc3)n2)ccn1 [TOPIROXOSTAT] as the compound, how does the IC50 [2] read?
Answer: 0.0048 µM

Question: Which “inhibition (INH)” value [1] does the source give for COc1ccc(-c2nc(-c3cccnc3)cn2O)cc1C#N here?
Answer: < 50%

Question: Which pIC50 [2] does the source give for N#Cc1cc(-n2cc(-c3ccncc3)nn2)ccc1OC1CCCC1 here?
Answer: 5.17

Question: For N#Cc1cccc(-c2nc(-c3ccncc3)cn2O)c1, which “inhibition (INH)” value [1] is on record?
Answer: < 50%

Question: With CCC(C)Oc1ccc(-c2nc(-c3ccncc3)cn2O)cc1C#N (configuration not stated) as the compound, how does the IC50 [2] read?
Answer: 4.35 µM

Question: What about the pIC50 [2] of the same compound?
Answer: 5.36

Question: For CC(C)Oc1ccc(-n2cc(-c3ccncc3)nn2)cc1C#N, which pIC50 [2] is on record?
Answer: 4.6

Question: For CC(C)COc1ccc(-c2nnc(-c3ccnc(Cl)c3)[nH]2)cc1[N+](=O)[O-], which pIC50 [2] is on record?
Answer: 8

Question: Which pIC50 [2] does the source give for Cc1cc(-c2n[nH]c(-c3ccc(O)c(C#N)c3)n2)ccn1 here?
Answer: 7.37

Question: For CCCCCOc1ccc(-n2cc(-c3ccncc3)nn2)cc1C#N, which pIC50 [2] is on record?
Answer: 4.79

Question: Which “inhibition (INH)” value [1] does the source give for C=CCOc1ccc(-c2nc(-c3ccncc3)cn2O)cc1C#N here?
Answer: < 50%

Question: How did the “inhibition (INH)” value [1] turn out when CCC(C)Oc1ccc(-c2nc(-c3cccnc3)cn2O)cc1C#N (configuration not stated) was run?
Answer: < 50%

Question: For COc1ccc(-c2nc(-c3ccncc3)cn2O)cc1C#N, which IC50 [2] is on record?
Answer: 15.4 µM

Question: And the pIC50 [2]?
Answer: 4.81

Question: With C=CCOc1ccc(-c2nc(-c3cccnc3)cn2O)cc1C#N as the compound, how does the IC50 [2] read?
Answer: 9.62 µM

Question: What about the pIC50 [2] of the same compound?
Answer: 5.02

Question: CC(C)COc1ccc(-c2nc(-c3cccnc3)cn2O)cc1C#N was tested. Which IC50 [2] did it give?
Answer: 10.3 µM

Question: What about the pIC50 [2] of the same compound?
Answer: 4.99

Question: Which “inhibition (INH)” value [1] does the source give for CC(C)Oc1ccc(-c2nc(-c3cccnc3)cn2O)cc1C#N here?
Answer: < 50%

Question: For COCCOc1ccc(-c2nc(-c3ccnc(C)c3)n[nH]2)cc1C#N, which pIC50 [2] is on record?
Answer: 7.19

Question: Which pIC50 [2] does the source give for Cc1cc(-c2nnc(-c3ccc(OCCOCCOCCCl)c(C#N)c3)[nH]2)ccn1 here?
Answer: 7.68

Question: Which pIC50 [2] does the source give for COCCOCCOc1ccc(-c2nc(-c3ccnc(C)c3)n[nH]2)cc1C#N here?
Answer: 7.51

Question: With CC(C)COc1ccc(-c2nc(-c3ccncc3)cn2O)cc1C#N as the compound, how does the “inhibition (INH)” value [1] read?
Answer: < 50%

Question: For CC(C)COc1ccc(-c2nc(-c3cccnc3)n[nH]2)cc1[N+](=O)[O-], which pIC50 [2] is on record?
Answer: 5.23

Question: Which pIC50 [2] does the source give for CCOC(=O)c1cc(-c2nnc(-c3ccnc(C)c3)[nH]2)ccc1OCC(C)C here?
Answer: 7.7

Question: Which pIC50 [2] does the source give for COCOc1ccc(-c2nc(-c3ccnc(C)c3)n[nH]2)cc1C#N here?
Answer: 7.62

Question: CCC(C)Oc1ccc(-n2cc(-c3ccncc3)nn2)cc1C#N (configuration not stated) was tested. Which pIC50 [2] did it give?
Answer: 4.74

Question: With Cc1cc(-c2n[nH]c(-c3ccc(OCC4COC(C)(C)O4)c(C#N)c3)n2)ccn1 (configuration not stated) as the compound, how does the pIC50 [2] read?
Answer: 7.22

Question: Which pIC50 [2] does the source give for Cc1cc(-c2n[nH]c(-c3ccc(OCCO)c(C#N)c3)n2)ccn1 here?
Answer: 7.4

Question: CC(C)CCOc1ccc(-n2cc(-c3ccncc3)nn2)cc1C#N was tested. Which pIC50 [2] did it give?
Answer: 5.09

Question: Which results are given for CC(C)CCOc1ccc(-c2nc(-c3cccnc3)cn2O)cc1C#N?
Answer: IC50 [2]: 6.73 µM; pIC50 [2]: 5.17

Question: For CCCCOCCOCCOc1ccc(-c2nnc(-c3ccnc(C)c3)[nH]2)cc1C#N, which pIC50 [2] is on record?
Answer: 7.59

Question: Which “inhibition (INH)” value [3] does the source give for CC(C)CCOc1ccc(-c2nc(-c3ccncc3)cn2O)cc1C#N here?
Answer: Active

Question: And the IC50 [2]?
Answer: 0.64 µM

Question: What about the pIC50 [2] of the same compound?
Answer: 6.19

Question: What about the “inhibition (INH)” value ([2]; cattle) of the same compound?
Answer: Dose-dependent effect

Question: With Cc1cc(-c2nc(-c3ccc(OCC(C)C)c([N+](=O)[O-])c3)n[nH]2)ccn1 as the compound, how does the pIC50 [2] read?
Answer: 8

Question: Which pIC50 [2] does the source give for Cc1cc(-c2n[nH]c(-c3ccc(OCC(C)C)c(C#N)c3)n2)ccn1 here?
Answer: 7.77

Question: For COCCOCOc1ccc(-c2nc(-c3ccnc(C)c3)n[nH]2)cc1C#N, which pIC50 [2] is on record?
Answer: 7.62

Question: CC(C)Oc1ccc(-c2nc(-c3ccncc3)cn2O)cc1C#N was tested. Which IC50 [2] did it give?
Answer: 4.75 µM

Question: And the pIC50 [2]?
Answer: 5.32

Question: For COc1ccc(COc2ccc(-n3cc(-c4ccncc4)nn3)cc2C#N)cc1, which pIC50 [2] is on record?
Answer: 4.63

Question: N#Cc1cc(-n2cc(-c3ccncc3)nn2)ccc1OCc1ccccc1 was tested. Which pIC50 [2] did it give?
Answer: 4.35
